Assay outcomes as filed in PubChem.
Rows were chosen to be rich in hits. Some 3.5% of all compounds tested hit in one or more screens of this group.
STAT1 act = activators of IFN-gamma induced STAT1 signaling; NIH 3T3 STAT1-luciferase reporter, luminescence; 100% = IFN-gamma alone, no compound; activation (% of control), % at 5.5 µM; 200,000 compounds, 2.6% hits; AID 932;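 active means activation above the screen-wide mean activation plus 3 SD, cut at about 130% in these data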
APP 5'UTR act = APP 5'UTR luciferase reporter activation; SH-SY5Y APP 5'UTR luciferase reporter, luminescence; zero percent = DMSO vehicle wells; activation, % at 2 µM; 190,000 compounds, 1% hits;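 active means activation above a set limit, based on mean plus 3 SD of controls, cut at about 140% in these data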
NF-kB expr up = raises NF-kB expression in human neuronal cells. fold change at 12.5 µM. NF-kB reporter expression; hits give high values. AID 1239. 190,000 compounds, 1.6% hits; in the data active means fold change above about 3.3
FLuc inhib CS = counter-screen for luciferase assay inhibitors: firefly luciferase inhibition | P08659 | inhibition, % at 10 µM | 200,000 compounds, 1.5% hits | ATPLite firefly luciferase biochemical luminescence, 10 min;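 active means inhibition above about 50% when tested at 10 µM, limit read from the data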
Target sequence (P08659 whole entry, looked up): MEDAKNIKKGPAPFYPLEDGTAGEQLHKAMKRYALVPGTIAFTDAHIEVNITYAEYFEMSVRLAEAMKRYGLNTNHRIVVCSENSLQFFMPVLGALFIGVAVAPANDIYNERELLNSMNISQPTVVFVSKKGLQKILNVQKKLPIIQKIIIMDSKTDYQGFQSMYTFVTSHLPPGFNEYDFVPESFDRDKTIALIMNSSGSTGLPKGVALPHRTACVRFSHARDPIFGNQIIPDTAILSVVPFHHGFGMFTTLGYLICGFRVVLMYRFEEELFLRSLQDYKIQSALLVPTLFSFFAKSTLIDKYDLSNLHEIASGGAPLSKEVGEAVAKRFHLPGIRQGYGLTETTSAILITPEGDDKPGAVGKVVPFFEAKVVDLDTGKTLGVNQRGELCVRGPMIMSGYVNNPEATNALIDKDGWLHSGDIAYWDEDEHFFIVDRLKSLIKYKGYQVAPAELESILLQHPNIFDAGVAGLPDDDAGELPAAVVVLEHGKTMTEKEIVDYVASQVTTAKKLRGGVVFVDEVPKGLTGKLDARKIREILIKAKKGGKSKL
Pf gamet viab = inhibitors of late stage P. falciparum gametocyte viability; P. falciparum stage V gametocytes, ATP luminescence, 24 h; inhibition, % at 10.9 µM; 150,000 compounds, 0.065% hits; AID 743093;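 active means inhibition above the mean plus 3 SD of compounds within the control limits, set per campaign, cut at about 38% in these data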
FLuc act counter = firefly luciferase counter-screen for stimulation assays | P08659 | ATPlite luciferase biochemical, luminescence, 10 min; 0 = ATP-free wells, 1 = DMSO control | activation factor at 10 µM | 200,000 tested, under 10 active;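 active means luciferase activation factor, scaled between plate controls, of at least 2 with compound at 10 µM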
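System: luciferase plus luciferin reagent, cell-free; medium: PBS as buffer for the ATP substrate; dosing: test compounds dosed from 2 mM stocks in 100% DMSO; timing: 10 min post-reagent at room temperature; measured by: luminescence measurement of luciferase light output; evaluation: luciferase activation, seen as luminescence increase over controls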
STAT1 activ conf = STAT1 activation, confirmation assay; shares compounds with STAT1 act; NIH 3T3 STAT1-luciferase reporter, IFN-gamma potentiation, luminescence; 100% = IFN-gamma EC80 alone, no compound; activation (% of control), % at 5.7 µM; 1,200 compounds, 97% hits; AID 1262;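 active means activation above a set limit carried over from the earlier primary STAT1 screen, cut at about 140% in these data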
NFkB act = activates NF-kappaB, counter-screen to STAT1 activators; 1,200 compounds, 43% hits; HEK293T NF-kB luciferase reporter, TNF-alpha stimulated, luminescence; 100% = TNF-alpha with vehicle only; activation (% of control), % at 5.7 µM; shares compounds with STAT1 act;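 active means activation above the mean of solvent-only control wells plus 3 SD, set per campaign, cut at about 130% in these data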;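 further: TNF-alpha given at a submaximal dose yielding about 80% of full reporter signal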
STAT3 act 2 = activates human STAT3, counter-screen to STAT1 activators; shares compounds with STAT1 act; U3A cells STAT3-luciferase reporter, IL-6, luminescence; cells lack STAT1; 100 = IL-6 alone, no compound effect; activation (% of control), % at 5.7 µM; 1,200 compounds, 46% hits;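 active means activation above the solvent-only control well mean plus 3 SD, set per plate batch, cut at about 110% in these data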;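 further: higher means more STAT3 reporter activation so hits are non-selective activators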
Of the large screens only hits and unclear results are named; the others gave an inactive call (follow-up assays come after a bar, where shown).

COc1ccc(OC)c(N=c2oc3cc(O)ccc3cc2C(N)=O)c1	none
CC1CCc2nc(NC(=O)C3CC3)sc2C1 (configuration not stated)	none
COc1cc(/C=N/NC(=O)c2cccc([N+](=O)[O-])c2)ccc1OCc1ccccc1	none (no result: Pf gamet viab)
COc1ccc(N2CCN(C(=O)CN(C)S(=O)(=O)c3cc(C)ccc3OC)CC2)cc1	none
Oc1c(Cl)cc(Cl)cc1CNc1ccc(Br)cn1	none (no result: Pf gamet viab)
NC(=O)c1cc2ccc(O)cc2oc1=NCc1ccccc1	none (no result: Pf gamet viab)
CC(=O)Nc1ccc(OC(=O)Cc2ccc(Cl)cc2)cc1	none (no result: STAT1 act, APP 5'UTR act, NF-kB expr up, FLuc inhib CS, FLuc act counter)
S=C(c1ccc(-c2ccc(Br)cc2)o1)N1CCOCC1	none (no result: STAT1 act, APP 5'UTR act, NF-kB expr up, FLuc inhib CS, FLuc act counter)
CCOC(=O)c1ccc(OS(=O)(=O)c2ccccc2)c(OC)c1	STAT1 act 174, NF-kB expr up 3.8 | STAT1 activ conf 185 | NFkB act 141 | STAT3 act 2 123
COC(=O)[C@@H]1CC[C@H](C)[C@@H](c2ccc(C)cc2)N1C(=O)c1ccc(/C=N/O[C@@H](C)CN2CCCCc3nc(C)c(C)cc32)cc1	none (no result: Pf gamet viab)
Cc1ccc(C)c(N2CCN(c3cnn(-c4nc5ccccc5s4)c(=O)c3Cl)CC2)c1	STAT1 act 156 | STAT1 activ conf 182 | NFkB act inactive | STAT3 act 2 inactive
Cc1cc(C(=O)Nc2sc3c(c2C#N)CCCCC3)cs1	STAT1 act 176, APP 5'UTR act 159, NF-kB expr up 4.2 (no result: Pf gamet viab) | STAT1 activ conf 255 | NFkB act 146 | STAT3 act 2 111
C(=N\N=C\c1ccccc1)/c1ccccc1	STAT1 act 158, FLuc inhib CS 79 | STAT1 activ conf 186 | NFkB act 145 | STAT3 act 2 inactive
O=C(c1ccc(F)cc1)c1cc2ccccc2o1	STAT1 act 157, NF-kB expr up 3.6 | STAT1 activ conf 174 | NFkB act inactive | STAT3 act 2 inactive
O=C(N/N=C1\C2CN3CCN(C2)CC1(c1ccccc1)C3)c1ccc(F)cc1	none (no result: Pf gamet viab)
COc1ccc(C(=O)Nc2ccc(SC(F)F)cc2)cc1	STAT1 act 164, APP 5'UTR act 164 | STAT1 activ conf 182 | NFkB act 141 | STAT3 act 2 inactive
Clc1cccc(-c2nc(NCCCN3CCOCC3)c3ccccc3n2)c1	none (no result: NF-kB expr up, Pf gamet viab)
O=C(Nc1ncc(Cc2cccc([N+](=O)[O-])c2)s1)c1ccco1	none
NNc1nc2c(F)cc(F)cc2s1	STAT1 act 156, APP 5'UTR act 167 | STAT1 activ conf inactive | NFkB act inactive | STAT3 act 2 116
Oc1oc(-c2ccco2)nc1C=Nc1ccccc1	none
CCc1ccc(S(=O)(=O)NC2CC(C)(C)NC(C)(C)C2)cc1	none (no result: STAT1 act, APP 5'UTR act, NF-kB expr up, FLuc inhib CS, FLuc act counter)
Cc1ccc(C(=O)ONc2ccc(N=NC(=O)c3ccccc3O)cc2)cc1	none
C/C(=N\NC(=O)c1ccco1)c1ccc(NC(=O)c2cccs2)cc1	STAT1 act 154 | STAT1 activ conf inactive | NFkB act inactive | STAT3 act 2 inactive
O=C(Nc1cnc2ccccc2c1)c1ccco1	STAT1 act 152, APP 5'UTR act 157, NF-kB expr up 6.2 | STAT1 activ conf 183 | NFkB act inactive | STAT3 act 2 inactive
Cc1ccc(COc2ccc(/C=N/O)cc2)cc1	STAT1 act 176, NF-kB expr up 6.3 | STAT1 activ conf 203 | NFkB act 136 | STAT3 act 2 129
O=C(COc1ccc2c(C(F)(F)F)cc(=O)oc2c1)Nc1ccc(N2CCOCC2)cc1	none
CC(=O)Nc1sc2c(c1C#N)CCCC2	none (no result: Pf gamet viab)
CS(=O)(=O)c1cnc2c(-c3ccc(F)cc3)cnn2c1N	STAT1 act 161.9, NF-kB expr up 3.51 (no result: Pf gamet viab) | STAT1 activ conf 188.8 | NFkB act inactive | STAT3 act 2 inactive
Cc1cc(C(=O)CSc2ncccn2)c(C)n1-c1cccc(F)c1	STAT1 act 172, APP 5'UTR act 162, FLuc inhib CS 54 | STAT1 activ conf 191 | NFkB act inactive | STAT3 act 2 111
NS(=O)(=O)c1ccc(CCNC(=O)C2CCCO2)cc1 (configuration not stated)	none (no result: STAT1 act, APP 5'UTR act, NF-kB expr up, FLuc inhib CS, FLuc act counter)
CCCNC(=O)c1cc(-c2ccc(OC)cc2)on1	STAT1 act 152, NF-kB expr up 6.8 | STAT1 activ conf 170 | NFkB act 134 | STAT3 act 2 inactive
Brc1ccc(-c2nnc(-c3ccco3)o2)cc1	STAT1 act 155 (no result: Pf gamet viab) | STAT1 activ conf 181 | NFkB act inactive | STAT3 act 2 inactive
COc1cc(-c2nc(-c3cccc(C)c3)no2)cc(OC)c1OC	none (no result: Pf gamet viab)
Cc1oc(-c2ccc(-c3ccccc3)cc2)nc1CN(C)C1CCOC1 (configuration not stated)	STAT1 act 165 | STAT1 activ conf 192 | NFkB act 144 | STAT3 act 2 117
COc1ccc(-c2csc(NC3=NCCCCC3)n2)cc1	none
O=C(Nc1nc2c(s1)C(=O)CCC2)c1ccccc1	STAT1 act 153, APP 5'UTR act 148, FLuc inhib CS 66 (no result: Pf gamet viab) | STAT1 activ conf 185 | NFkB act inactive | STAT3 act 2 inactive
CCC(=O)Nc1ccc(-c2nnc(-c3ccccc3)o2)cc1	STAT1 act 163, APP 5'UTR act 210 | STAT1 activ conf 220 | NFkB act inactive | STAT3 act 2 113
CC(=O)OCC(=O)Nc1ccc(N=Nc2ccccc2)cc1	STAT1 act 162, NF-kB expr up 4.9 | STAT1 activ conf 190 | NFkB act 135 | STAT3 act 2 114
Cc1ccc2nc(-c3ccc(SCC(=O)O)nc3)[nH]c2c1	none (no result: Pf gamet viab)
Cc1cccc(N=Nc2c(C)nn(-c3ccccc3)c2N)c1C	none
O=C(Cn1nnc(-c2cccc(C(F)(F)F)c2)n1)NC1CCCC1	none (no result: Pf gamet viab)
CCN(CC)c1ccc(/C=N/NC(=O)c2ccco2)cc1	STAT1 act 165, NF-kB expr up 6.3, FLuc inhib CS 79 (no result: Pf gamet viab) | STAT1 activ conf 217 | NFkB act inactive | STAT3 act 2 inactive
C=CCSc1nnc2nc3c(nn12)c1cc(C)ccc1n3CC=C	none (no result: Pf gamet viab)
COc1c(C)cccc1C(=O)Nc1ccc(N2CCOCC2)c(Cl)c1	STAT1 act 152, APP 5'UTR act 154, NF-kB expr up 6.1 (no result: Pf gamet viab) | STAT1 activ conf 199 | NFkB act inactive | STAT3 act 2 inactive
COc1ccc(C2CC(c3ccc4ccccc4c3)=NN2C(=O)COC(=O)C2CCC(=O)N2)cc1 (configuration not stated)	STAT1 act 183, APP 5'UTR act 258 | STAT1 activ conf 247 | NFkB act 148 | STAT3 act 2 129
COc1cccc(-c2noc(-c3cccnc3)n2)c1	STAT1 act 159, NF-kB expr up 5.5 | STAT1 activ conf 188 | NFkB act inactive | STAT3 act 2 121
